Measured values as given in ChEMBL document CHEMBL1154089, “Novel N-(3-carboxyl-9-benzyl-beta-carboline-1-yl)ethylamino acids: synthesis, anti-tumor evaluation, intercalating determination, 3D QSAR analysis and docking investigation” (Eur J Med Chem, 2009).
pIC50: −log10 of the molar value. Activity calls are given as the source filed them. The rule behind the calls is not given here.

Key:
Mus musculus [1] = test: Toxicity in ICR mouse assessed as death at > 500 mg/kg, ip after 7 days; assay type: organism-based; design: dose 500 mg/kg, route intraperitoneal; conditions: in vivo, 168 h
Outline: (§1)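 Mice fasted overnight with free access to water, then given a single i.p. injection of 150, 300 or 500 mg/kg in 0.2 ml of 0.9% saline. Groups of 12 (six male, six female). Animals were watched continuously for up to 7 days for abnormal behaviour (tremor, twitch, jumping, tetanus, supination) or death. They were sacrificed on day 7, and heart, liver and kidneys were checked macroscopically. LD50 was estimated graphically.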

Mus musculus [2] = test: Toxicity in ICR mouse assessed as supination at > 500 mg/kg, ip after 7 days; assay type: organism-based; design: dose 500 mg/kg, route intraperitoneal; conditions: in vivo, 168 h; outline: as §1
CCRF S-180 [3] = test: Antitumor activity against mouse S180 cells xenografted in ICR mouse assessed as inhibition of tumor growth at 89 umol/kg, ip administered 24 hrs after tumor implantation once daily for 7 consecutive days measured after 24 hrs last post dose; assay type: functional; conditions: CCRF S-180, ip
Outline: (§2)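 S180 solid tumors in male ICR mice (10–12 weeks), 1 × 10^7 cells s.c. at the right armpit. Mice randomized at 24 h, n = 12 per group, and dosed i.p. daily in 0.2 ml 0.9% saline for 7 days. Tumors weighed 24 h after the final dose. Inhibition (%) = [(A − B)/A] × 100, where A is the mean tumor weight of saline controls and B is the mean of the treated group.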

CCRF S-180 [4] = test: Antitumor activity against mouse S180 cells xenografted in ICR mouse assessed as decrease in tumor weight at 0.0089 umol/kg, ip administered 24 hrs after tumor implantation once daily for 7 consecutive days measured after 24 hrs last post dose; assay type: functional
Outline: (§3)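 Male ICR mice, 10–12 weeks old. Solid tumors from 1 × 10^7 viable S180 ascites cells in 0.2 ml 0.9% saline, injected s.c. at the right armpit. Random allocation at 24 h, 12 per group. Dosed i.p. daily in 0.2 ml 0.9% saline for 7 days. Saline-only negative control; cytarabine 89 µmol/kg positive control. Tumors excised and weighed 24 h after the last dose. ANOVA used for statistics.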

Mus musculus [5] = test: Toxicity in ICR mouse assessed as twitch at > 500 mg/kg, ip after 7 days; assay type: organism-based; design: dose 500 mg/kg, route intraperitoneal; conditions: in vivo, 168 h; outline: as §1
CCRF S-180 [6] = test: Antitumor activity against mouse S180 cells xenografted in ICR mouse assessed as inhibition of tumor growth at 0.89 umol/kg, ip administered 24 hrs after tumor implantation once daily for 7 consecutive days measured after 24 hrs last post dose; assay type: functional; conditions: CCRF S-180, ip; outline: as §2
Mus musculus [7] = test: Toxicity in mouse S180 cells xenografted in ICR mouse assessed as increase in body weight at 89 umol/kg, ip administered 24 hrs after tumor implantation once daily for 7 consecutive days measured after 24 hrs last post dose; assay type: organism-based, CCRF S-180; conditions: in vivo
Outline: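 S180-bearing male ICR mice, n = 12 per group, given 89 µmol/kg i.p. daily in 0.2 ml 0.9% saline for 7 days, starting 24 h after s.c. implantation. Animals weighed daily. Result expressed as body-weight increase from the start of treatment, in g, mean ± SD.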

HL-60 = test: Cytotoxicity against human HL60 cells after 48 hrs by MTT assay; assay type: functional, cell-based; conditions: HL-60, 48 h
Outline: (§4)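 Cells grown in DMEM or RPMI-1640 with 10% FBS plus penicillin/streptomycin. Seeded at 5 × 10^4 cells/ml and given 4 h at 37 °C in 5% CO2 before the medium was replaced with compound (0.1–400 µM, DMSO vehicle; vehicle control 1% DMSO). After 48 h, MTT added (final 0.5 mg/ml) for 4 h. Formazan dissolved in DMSO and read at 570 nm. IC50 is the concentration giving 50% growth inhibition.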

CCRF S-180 [8] = test: Antitumor activity against mouse S180 cells xenografted in ICR mouse assessed as inhibition of tumor growth at > 89 umol/kg, ip administered 24 hrs after tumor implantation once daily for 7 consecutive days measured after 24 hrs last post dose; assay type: functional, organism-based
Mus musculus [9] = test: Toxicity in ICR mouse assessed as liver necropsy at > 500 mg/kg, ip after 7 days; assay type: organism-based; design: dose 500 mg/kg, route intraperitoneal; conditions: in vivo, 168 h; outline: as §1
CCRF S-180 [10] = test: Antitumor activity against mouse S180 cells xenografted in ICR mouse assessed as inhibition of tumor growth at 0.0089 umol/kg, ip administered 24 hrs after tumor implantation once daily for 7 consecutive days measured after 24 hrs last post dose; assay type: functional; conditions: CCRF S-180, ip; outline: as §2
[11] = Cytotoxicity against human MES-SA cells after 48 hrs by MTT assay; assay type: functional, cell-based; outline: as §4
Mus musculus [12] = test: Toxicity in ICR mouse assessed as heart necropsy at > 500 mg/kg, ip after 7 days; assay type: organism-based; design: dose 500 mg/kg, route intraperitoneal; conditions: in vivo, 168 h; outline: as §1
Mus musculus [13] = test: Toxicity in mouse S180 cells xenografted in ICR mouse assessed as spleen index at 89 umol/kg, ip administered 24 hrs after tumor implantation once daily for 7 consecutive days measured after 24 hrs last post dose; assay type: organism-based, CCRF S-180; conditions: in vivo
Outline: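 S180-bearing male ICR mice (n = 12) received 89 µmol/kg i.p. daily in 0.2 ml saline for 7 days. Killed under ether 24 h after the last dose; spleens excised and weighed. Spleen index given as mean ± SD, […] body weight.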

HepG2 = test: Cytotoxicity against human HepG2 cells after 48 hrs by MTT assay; assay type: functional, cell-based; conditions: HepG2, 48 h; outline: as §4
Mus musculus [14] = test: Toxicity in ICR mouse assessed as jumping at > 500 mg/kg, ip after 7 days; assay type: organism-based; design: dose 500 mg/kg, route intraperitoneal; conditions: in vivo, 168 h; outline: as §1
CCRF S-180 [15] = test: Antitumor activity against mouse S180 cells xenografted in ICR mouse assessed as decrease in tumor weight at 0.89 umol/kg, ip administered 24 hrs after tumor implantation once daily for 7 consecutive days measured after 24 hrs last post dose; assay type: functional; outline: as §3
Mus musculus [16] = test: Toxicity in ICR mouse assessed as tremor at > 500 mg/kg, ip after 7 days; assay type: organism-based; design: dose 500 mg/kg, route intraperitoneal; conditions: in vivo, 168 h; outline: as §1
[17] = Cytotoxicity against human H1299 cells after 48 hrs by MTT assay; assay type: functional, cell-based; conditions: NCI-H1299, 48 h; outline: as §4
HeLa = test: Cytotoxicity against human HeLa cells after 48 hrs by MTT assay; assay type: functional, cell-based; outline: as §4
Mus musculus [18] = test: Toxicity in ICR mouse assessed as tetanus at > 500 mg/kg, ip after 7 days; assay type: organism-based; design: dose 500 mg/kg, route intraperitoneal; conditions: in vivo, 168 h; outline: as §1
CCRF S-180 [19] = test: Antitumor activity against mouse S180 cells xenografted in ICR mouse assessed as decrease in tumor weight at 89 umol/kg, ip administered 24 hrs after tumor implantation once daily for 7 consecutive days measured after 24 hrs last post dose; assay type: functional; outline: as §3
Mus musculus [20] = test: Toxicity in ICR mouse assessed as kidneys necropsy at > 500 mg/kg, ip after 7 days; assay type: organism-based, Kidney; design: dose 500 mg/kg, route intraperitoneal; conditions: in vivo, 168 h; outline: as §1

## C[C@H](NCCc1nc(C(=O)O)cc2c3ccccc3n(Cc3ccccc3)c12)C(=O)O
Mus musculus [1]
  Activity: Non-toxic
Mus musculus [2]
  Activity: Non-toxic
CCRF S-180 [3]
  inhibition in vivo at 89 µmol/kg: 55.2%
CCRF S-180 [4]
  Activity: 1.64 g
Mus musculus [5]
  Activity: Non-toxic
CCRF S-180 [6]
  inhibition in vivo at 0.89 µmol/kg: 25.6%
Mus musculus [7]
  Activity: 12.92 g
HL-60
  pIC50: 4.55
CCRF S-180 [8]
  Activity: Active
Mus musculus [9]
  Activity: Non-toxic
CCRF S-180 [10]
  inhibition in vivo at 0.0089 µmol/kg: 1.5%
[11]
  pIC50: 3.92
Mus musculus [12]
  Activity: Non-toxic
Mus musculus [13]
  Activity: 13.3 mg/g
HepG2
  pIC50: 3.62
Mus musculus [14]
  Activity: Non-toxic
CCRF S-180 [15]
  Activity: 1.22 g
Mus musculus [16]
  Activity: Non-toxic
[17]
  pIC50: 4.09
HeLa
  pIC50: 3.91
Mus musculus [18]
  Activity: Non-toxic
CCRF S-180 [19]
  Activity: 0.74 g
Mus musculus [20]
  Activity: Non-toxic

## CC[C@H](C)[C@H](NCCc1nc(C(=O)O)cc2c3ccccc3n(Cc3ccccc3)c12)C(=O)O
Mus musculus [1]
  Activity: Non-toxic
Mus musculus [2]
  Activity: Non-toxic
CCRF S-180 [3]
  inhibition in vivo at 89 µmol/kg: 1.6%
Mus musculus [5]
  Activity: Non-toxic
Mus musculus [7]
  Activity: 13.56 g
HL-60
  pIC50: 4.48
Mus musculus [9]
  Activity: Non-toxic
[11]
  pIC50: 3.74
Mus musculus [12]
  Activity: Non-toxic
Mus musculus [13]
  Activity: 13.6 mg/g
HepG2
  pIC50: 3.60
Mus musculus [14]
  Activity: Non-toxic
Mus musculus [16]
  Activity: Non-toxic
[17]
  pIC50: 4.16
HeLa
  pIC50: 3.70
Mus musculus [18]
  Activity: Non-toxic
CCRF S-180 [19]
  Activity: 1.62 g
Mus musculus [20]
  Activity: Non-toxic

## O=C(O)CNCCc1nc(C(=O)O)cc2c3ccccc3n(Cc3ccccc3)c12
Mus musculus [1]
  Activity: Non-toxic
Mus musculus [2]
  Activity: Non-toxic
CCRF S-180 [3]
  inhibition in vivo at 89 µmol/kg: 11%
Mus musculus [5]
  Activity: Non-toxic
Mus musculus [7]
  Activity: 11.34 g
HL-60
  pIC50: < 3.40
Mus musculus [9]
  Activity: Non-toxic
[11]
  pIC50: 3.75
Mus musculus [12]
  Activity: Non-toxic
Mus musculus [13]
  Activity: 13.1 mg/g
HepG2
  pIC50: < 3.40
Mus musculus [14]
  Activity: Non-toxic
Mus musculus [16]
  Activity: Non-toxic
[17]
  pIC50: 4.12
HeLa
  pIC50: < 3.40
Mus musculus [18]
  Activity: Non-toxic
CCRF S-180 [19]
  Activity: 1.47 g
Mus musculus [20]
  Activity: Non-toxic

## O=C(O)c1cc2c3ccccc3n(Cc3ccccc3)c2c(CCN[C@@H](Cc2ccccc2)C(=O)O)n1
Mus musculus [1]
  Activity: Non-toxic
Mus musculus [2]
  Activity: Non-toxic
CCRF S-180 [3]
  inhibition in vivo at 89 µmol/kg: 5.2%
Mus musculus [5]
  Activity: Non-toxic
Mus musculus [7]
  Activity: 9.74 g
HL-60
  pIC50: 4.50
Mus musculus [9]
  Activity: Non-toxic
[11]
  pIC50: 4.96
Mus musculus [12]
  Activity: Non-toxic
Mus musculus [13]
  Activity: 14.4 mg/g
HepG2
  pIC50: 3.94
Mus musculus [14]
  Activity: Non-toxic
Mus musculus [16]
  Activity: Non-toxic
[17]
  pIC50: 4.23
HeLa
  pIC50: 4.29
Mus musculus [18]
  Activity: Non-toxic
CCRF S-180 [19]
  Activity: 1.56 g
Mus musculus [20]
  Activity: Non-toxic
